OX1R antag-1: OX1R (human) antagonism. OX1R-expressing cells, FRET antagonist read-out. inhibition, % at 6.6 µM. 330,000 tested, 1.8% active. AID 485270; in the data active = inhibition mostly above about 38%, no sharp cut-off; inactive = mostly below about 40%
CHO parental Ca: counter-screen for OX1R antagonists: effect in parental CHO cells; parental CHO-K1, ATP-induced calcium, Fluo-8 fluorescence; inhibition, % at 5.6 µM; 330,000 tested, 0.63% active; AID 463079;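 active = inhibition above that plate's mean sample inhibition plus 3 SD, cut at about 26% in these data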
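Material: Parental CHO cells | Reagent: ATP | Compound dosing: Single nominal dose of 5.6 µM per compound | Detection: Intracellular calcium via Fluo-8 no-wash fluorescent dye | Read-out: % inhibition of ATP-induced calcium mobilization | Benchmarks: Low control ATP plus DMSO, high control DMSO only | Replicates: Singlicate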
OX1R antag-2: blocks the human orexin 1 receptor; 330,000 tested, 0.43% active; inhibition, % at 5 µM; CHO/OX1R cells, Fluo-8 calcium fluorescence, orexin A; O43613;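 active = inhibition above its plate's threshold, mean inhibition of all tested compounds on the plate plus 3 SD, cut at about 37% in these data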
NTR1 ag: activates human neurotensin receptor 1. P30989. NTR1-U2OS beta-arrestin-GFP spot imaging, agonist mode. activation, % at 20 µM. 330,000 tested, 0.17% active;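 active = activation at or above 40% of the spot to cytoplasm intensity ratio, with at least 20 cells analyzed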
Target sequence (P30989 whole entry, looked up): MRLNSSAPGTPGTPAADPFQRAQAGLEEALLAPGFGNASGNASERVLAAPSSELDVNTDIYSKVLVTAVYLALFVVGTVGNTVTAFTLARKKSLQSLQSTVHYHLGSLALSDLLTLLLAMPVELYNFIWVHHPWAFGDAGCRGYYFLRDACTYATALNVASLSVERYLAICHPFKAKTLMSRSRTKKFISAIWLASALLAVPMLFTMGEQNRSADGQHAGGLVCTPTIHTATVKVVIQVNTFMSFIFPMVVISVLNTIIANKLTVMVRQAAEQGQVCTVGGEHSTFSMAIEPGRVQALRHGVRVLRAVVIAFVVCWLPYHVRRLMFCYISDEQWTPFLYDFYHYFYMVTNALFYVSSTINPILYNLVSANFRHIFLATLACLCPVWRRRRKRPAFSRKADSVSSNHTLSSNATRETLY
TAAR1 antag: antagonists of human TAAR1; AID 624466; inhibition, % at 3 µM; 360,000 tested, 1.5% active; CHO RD-HGA16 TAAR1, Fluo-8 calcium fluorescence, antagonist; Q96RJ0;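 active = inhibition above a per-plate cutoff, the mean inhibition of test compounds on that plate plus 3 SD, cut at about 49% in these data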
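System: RD-HGA16 CHO cells with stable hTAAR1 and Gα16 | Probe or stimulus: EC80 β-phenethylamine stimulus | Dosing: 3 µM, single point | Times: Dye loading 75 min at 37 °C, then 30 min room temperature | Measured by: Fluo-8 calcium-sensitive fluorescence | Read-out basis: % inhibition of agonist calcium response | Replicates: n of 1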
TAAR1 agonist: agonists of human TAAR1; CHO RD-HGA16 TAAR1, Fluo-8 calcium fluorescence; vehicle wells 0%, saturating PEA agonist 100%; 360,000 tested, 0.99% active; activation, % at 3 µM;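 active = activation above the mean activation of all test compounds in the run plus 3 SD, cut at about 38% in these data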
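System: CHO RD-HGA16 cells carrying human TAAR1 plus Gα16; Incubation: 17-24 h seeding, 75 min 37 °C dye, 30 min RT; Measured by: Fluo-8 fluorescence, 5 s baseline then 140 s kinetic read; Control set: DMSO and PEA EC100; Replication: single well for each compound.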
Large screens that a line does not name were inactive. This is a sample that favours compounds with a hit; in the whole collection about 4% have one here.

COc1ccc(C2SCCN2S(=O)(=O)c2ccc(F)cc2)cc1OC (stereo not given)	OX1R antag-1 37
CN(C)c1ccc2nsnc2c1[N+](=O)[O-]	OX1R antag-1 39
COc1ccc(C(=O)CSc2ccc(-c3ccccc3)nn2)cc1	OX1R antag-1 68.6
CN(C)c1ccc(/C=C/CNC[C@H]2O[C@@H](n3ccc(N)nc3=O)[C@H](O)[C@@H]2O)cc1	none (no result: OX1R antag-1, CHO parental Ca, OX1R antag-2, NTR1 ag)
COC(=O)[C@@]1(Cc2ccccc2)[C@H]2C(=O)N(C)C(=O)[C@H]2[C@H]2CN=C(SCc3ccc(Cl)cc3)N21	none
COc1cccc(-c2ccc(SCC(=O)c3ccccc3)nn2)c1	none
CCN(CC)S(=O)(=O)c1ccc(OC(C)C)c(NC(=O)c2c3c(nc4ccccc24)CCN(Cc2ccccc2)C3)c1	TAAR1 antag 55
O=C(CN(c1ccccc1)S(=O)(=O)c1ccccc1)NCCSCc1ccco1	OX1R antag-1 57
COc1ccc(CN(C)C(=O)c2cc(S(=O)(=O)NCc3ccccc3)ccc2C)c(OC)c1	OX1R antag-1 33
C=CCN1C(c2cccc(C(F)(F)F)c2)=CS/C1=C(\C#N)c1nnc(N2CCOCC2)n1-c1ccccc1	none (no result: OX1R antag-1, CHO parental Ca, OX1R antag-2, NTR1 ag)
CCC1(c2ccccc2)NC(=O)N(CC(=O)NCCN2C(=O)S/C(=C\c3cccnc3)C2=O)C1=O (stereo not given)	OX1R antag-1 57
C[C@H](CO)N1C[C@H](C)[C@@H](CN(C)C(=O)Nc2ccccc2)Oc2c(NC(=O)Nc3ccccc3)cccc2C1=O	TAAR1 antag 50
O=C(O)CN1C(=O)/C(=C/c2ccccc2Br)Oc2ccccc21	none
COc1ccc(N(CC(=O)NCCSCc2ccco2)S(=O)(=O)c2ccccc2)cc1	none
CC(=O)c1c(C)[nH]c(C(=O)OCC(=O)Nc2ccc(C)cc2[N+](=O)[O-])c1C	CHO parental Ca 45.3
COC(=O)C1=C(C)NC(=O)CC1c1cc2c(cc1Br)OCO2 (stereo not given)	none
O=C(CCS(=O)(=O)c1cccc2nonc12)N1CC(=O)N(CCc2ccccc2)C(=O)C1	none
O=c1ccsn1Cc1ccccc1	TAAR1 agonist 43.6
Cn1ncc2c(Nc3ccc(-c4ccccc4)cc3)ncnc21	none
O=C(COc1ccccc1F)Nc1ccccc1C(=O)NC1CC1	TAAR1 antag 52
COC(=O)c1ccc(N2CCN(S(=O)(=O)c3ccc4ccccc4c3)CC2)c([N+](=O)[O-])c1	CHO parental Ca 38
CSc1ccc(CNC(=O)Cn2nc(C)c3c(C)n(-c4ccc(C)cc4)nc3c2=O)cc1	none
CN(CC(=O)Nc1ccccc1Br)C(=O)CNC(=O)c1ccc(Oc2ccccc2)cc1	none
Cc1ccc(S(=O)(=O)N2[C@@H](c3ccc(F)cc3)C(C(=O)O)=CC[C@H]2c2cccs2)cc1	none
O=C1NC[C@H](c2ccccc2)OC(=O)[C@@H](Cc2ccc(F)cc2)CC/C=C/C[C@@H]1CC(=O)N(CCO)Cc1ccccc1	none
O=C(C[n+]1ccccc1)N/N=C/c1cc(Br)cc(Br)c1O	OX1R antag-1 29.0 (no result: TAAR1 antag, TAAR1 agonist)
CN(C)C1=NC[C@H](Cc2ccccc2)N1CCC1CCCC1	none
CN(C)/C=C1/N=C(c2ccccc2)OC1=O	none
O=C1CSc2ccc(C(=O)Nc3cccc(S(=O)(=O)Nc4ccc(Br)cc4)c3)cc2N1	CHO parental Ca 33.9
Nc1cc(OC(=O)c2cccs2)nn1S(=O)(=O)c1ccc(F)cc1	TAAR1 agonist 41
C[C@H](CO)N1C[C@H](C)[C@@H](CN(C)C(=O)Nc2ccccc2)Oc2c(NC(=O)Nc3ccc(C(F)(F)F)cc3)cccc2C1=O	TAAR1 antag 49
COc1ccc(N(CC(=O)NCCSCc2ccco2)S(=O)(=O)c2ccccc2)cc1OC	none
Cc1cc(OCC(=O)OCC(=O)c2ccc[nH]2)ccc1Cl	none (no result: OX1R antag-1, CHO parental Ca, OX1R antag-2)
CC(=O)c1c(C)[nH]c(C(=O)OCC(=O)Nc2cc(Cl)ccc2[N+](=O)[O-])c1C	OX1R antag-1 48.4, CHO parental Ca 26.8, TAAR1 antag 51.1
O=C1NC(=S)SC1=Cc1ccc(F)cc1	none (no result: OX1R antag-1, CHO parental Ca, OX1R antag-2, NTR1 ag)

Compound activity from PubChem BioAssay.
